From PubChem BioAssay
Rows were chosen to be rich in hits. Some 2.6% of all compounds tested hit in one or more screens of this group.
PRMT1 FP inh: inhibitors of human PRMT1; Q99873; recombinant PRMT1, activity-based probe fluorescence polarization; inhibition, % at 2.79 µM; actives 1.3% (n = 370,000);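 active = inhibition above about 21% made by adding two undisclosed values, limit read from the data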
GSTO1 inh: counter-screen for RBBP9 inhibitors: inhibitors of human GSTO1 | P78417 | recombinant GSTO1, activity-based probe fluorescence polarization | inhibition, % at 5.96 µM | actives 1.1% (n = 300,000) | AID 1974;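 active = inhibition above the campaign mean inhibition plus 3 SD, cut at about 35% in these data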;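 also: 0% = GSTO1-1 with DMSO and 100% = wells lacking GSTO1-1 enzyme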
Target sequence (P78417 whole entry, looked up): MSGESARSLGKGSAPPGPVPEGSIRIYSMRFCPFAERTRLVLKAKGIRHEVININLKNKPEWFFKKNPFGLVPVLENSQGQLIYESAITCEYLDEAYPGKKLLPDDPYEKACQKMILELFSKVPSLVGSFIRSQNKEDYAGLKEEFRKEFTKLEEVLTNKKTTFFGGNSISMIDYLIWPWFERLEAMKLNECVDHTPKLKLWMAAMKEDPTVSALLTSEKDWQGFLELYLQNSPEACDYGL
Apaf1 inhib: blocks human Apaf-1 apoptosome activity. inhibition, % at 20 µM. reconstituted apoptosome caspase-3 activity, DEVD-Rh110 fluorescence. actives 0.71% (n = 330,000). O14727; active = inhibition of at least 40% at 20 µM;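 also: plate controls were DMSO wells for no effect and DEVD-CHO caspase inhibitor wells for full effect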
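Assay system – apoptosome proteins · Medium – Hepes buffer, pH 7.5 · Also added – cytochrome c with DEVD-Rh110 · Timing – 30 min compound preincubation, 50 min activation, room temperature · Detection – Rh110 fluorescence, excitation 480 nm, emission 540 nm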
TDP2 inh: blocks human TDP2 phosphodiesterase activity | O95551 | recombinant TDP2, T5PNP hydrolysis, p-nitrophenol absorbance 415 nm | inhibition, % at 12.8 µM | actives 0.34% (n = 370,000) | AID 720702;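 active = inhibition above the mean of all tested compounds plus 3 SD, set per campaign, cut at about 25% in these data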;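 also: 0% = DMSO with enzyme and 100% = buffer with substrate but no TDP2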
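Evaluation: % inhibition relative to enzyme-containing and enzyme-free wells. Material: recombinant human TDP2. Benchmarks: enzyme-free and DMSO wells. Timing: enzyme reaction with compound for 2 h at 37 °C. Compound dosing: 12.8 µM only. Measured by: p-Nitrophenol epi absorbance. Reagent: T5PNP substrate at 5 mM, a TopII-DNA adduct mimic. Replication: single well per compound.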
PAD4 FP inh: PAD4 (human) enzyme inhibition. recombinant PAD4, RCA probe fluorescence polarization. inhibition, % at 6.36 µM. actives 0.41% (n = 330,000);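 active = percent inhibition above a cutoff equal to the mean of all tested compounds plus 3 SD, cut at about 15% in these data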;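 also: 0% = PAD4 with RCA probe and DMSO and 100% = probe without PAD4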
Numbers without * were called inactive; nt = no result given.

SMILES | PRMT1 FP inh | GSTO1 inh | Apaf1 inhib | TDP2 inh | PAD4 FP inh
C/C(CCN1CCc2nc(-c3ccccc3)c(-c3ccccc3)cc2C1)=N\OC[C@@H](C)[C@H](OCc1ccccc1)C(C)C | nt | -3 | 47* | nt | -5
O=S(=O)(c1ccc(-c2ccon2)s1)N1CCN(CCN2CCOCC2)CC1 | 0 | 1 | -3 | -2 | 3
COC(=O)[C@H](CC(C)C)N(Cc1cn(Cc2ccccc2)nn1)S(=O)(=O)c1ccc(F)cc1Br | 3 | nt | nt | -5 | nt
CC1=CC(=O)c2c(O)ccc(O)c2C1=O | nt | 69* | nt | nt | 23*
CCCC[C@H]1C2CC(OC(=O)Nc3ccccc3Cl)C(C2)[C@H]2CCCCN21 (stereo partly specified) | 4 | nt | nt | 0 | nt
COc1ccc(C(=O)CCN2CCc3cc(OC)c(OC)cc3C2)cc1 | 22* | -1 | 0 | -2 | -2
O=C(CSCc1ccc(Cl)cc1)NCCSCc1ccco1 | 23* | -1 | -11 | -11 | 0
O=C(CC(Nc1ccccc1Cl)C(=O)OCC(=O)c1cccs1)c1ccccc1 (stereo unspecified) | 21* | 1 | 11 | 1 | -3
CCC(C(=O)NC1CCCC1)n1c(C2CCCC2)nc2ccccc21 (stereo unspecified) | 2 | nt | nt | -8 | nt
O=C(Nc1ccc(Cl)cc1Cl)c1cccc(N2C(=O)C=CC2=O)c1 | 88* | -18 | 8 | -12 | -5
c1ccc(OCCNc2ccn3nc(-c4ccco4)cc3n2)cc1 | 21* | nt | nt | 7 | nt
COc1cc(/C=C(\C#N)C(N)=O)ccc1OCc1c(C)no[n+]1[O-] | -2 | 19 | -4 | -10 | -5
O=c1[nH]nc(Cc2ccc(-c3cccc(Cl)c3)o2)c2ccccc12 | -1 | -6 | 13 | 4 | -6
COc1cccc(NS(=O)(=O)c2ccc3c(c2)CCCN3C(C)=O)c1 | 5 | -4 | -16 | -15 | 2
O=CN1CCN(C2CC(=O)N(c3ccc(Br)cc3)C2=O)CC1 (stereo unspecified) | 3 | 10 | 6 | -3 | -5
Oc1ccc2ccccc2c1CNc1ccc2ccccc2c1 | 25* | nt | nt | -2 | nt
COc1ccc(-c2nnn(CC(=O)N(CC(=O)NC3CCCC3)c3ccccc3F)n2)cc1OC | -1 | 3 | 5 | 16 | 2
O=C(O)c1ccc(-c2ccc(/C=C3\NC(=O)N(Cc4ccc(Cl)cc4)C3=O)o2)cc1Cl | 43* | nt | 10 | 3 | nt
Clc1ccc(/C=N/c2c(-c3ccco3)nc3ccccn23)cc1 | 14 | 9 | 6 | 16 | 6
Cc1ccc(C(=O)NNC(=S)NC(=O)COc2ccccc2)cc1 | 8 | 6 | -5 | 2 | -2
COC(=O)CCC(=O)OC1(C)C(=O)C2=CN(CCc3ccccn3)C(c3ccc(OC)cc3)=CC2=C(Br)C1=O (stereo unspecified) | nt | 66* | 73* | nt | -8
CCN1C(=O)/C(=C/N(C(C)=O)c2ccccc2)N(c2ccccc2)C1=S | 6 | -23 | 10 | -3 | 3
CC1=CC(=Nc2c(C)n(C)n(-c3ccccc3)c2=O)C=C(C)C1=O | -1 | 50* | -1 | -9 | -1
CN(C)S(=O)(=O)c1cccc(NC(=S)Nc2cccc3cnccc23)c1 | 16 | nt | nt | 28* | nt
O=c1cc(-c2c(F)c(F)c(F)c(F)c2F)oc2c(F)c(F)c(F)c(F)c12 | nt | -1 | 17 | nt | 46*
SMILES | PRMT1 FP inh | GSTO1 inh | Apaf1 inhib | TDP2 inh | PAD4 FP inh
Cc1ccc(C2=NC(=O)/C(=C/c3cc(O)c(O)c(Br)c3)S2)cc1 | 23* | nt | 22 | -6 | nt
CC1(C)Cc2c(sc3nc(SCC(=O)O)[nH]c(=O)c23)CO1 | 1 | 36* | -5 | 3 | 3
CCn1c(=O)n(CC(=O)N2CCCN(Cc3ccccc3)CC2)c(=O)c2ccccc21 | 2 | nt | nt | 9 | nt
COc1ccc(/C=N\NC(=O)c2cc(O)c(O)c(O)c2)cc1CN1CCN(c2ccc(F)cc2)CC1 | 7 | 52* | nt | 4 | -3
O=C1C(=O)N(Cc2ccccc2)C(=O)N1CCN1C(=O)c2ccccc2C1=O | 1 | -8 | -1 | 13 | 0
O=C(CSc1ccc(Cl)cc1)c1ccco1 | nt | 37* | 5 | nt | 0
Cc1ccc(-c2nc3ccc(C(=O)O)cc3nc2-c2ccc(C)cc2)cc1 | 2 | 0 | 31 | -3 | -3
